Laboratory results: publication PMC2944037 (Environmental toxicology and chemistry / SETAC, 2010)
“Also recorded” adds a separate entry of the source. Like-named read-outs stand apart in the source and are kept apart here.

Key:
hER = settings: read-out: EC50, hER agonist; cited from earlier work
[1] = biological target: alligator estrogen receptor alpha (aERα) (Alligator mississippiensis, UniProt Q765N7); test: Cell-free competitive binding assay with baculovirus-expressed recombinant aERα; set-up: species or system American alligator (Alligator mississippiensis); settings: for RBA, Alligator: IC50 of 17β-estradiol / IC50 of compound × 100; for Binding classification for aERα: non-binder <50% E2 displaced, equivocal binder 50% or greater but <80%; for Binder class, Alligator: aERα, displacement of [3H]E2 at highest soluble concentration; for E2 displaced from aERα: maximum displacement of radiolabeled E2
aERα [2] = test: CV1 transactivation assay with exogenous aERα; type: cell-based, American alligator (Alligator mississippiensis)
endogenous hERα and hERβ = test: T47D-KBluc transactivation assay; type: cell-based, human
Summary of the method: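 Stably transfected T47D reporter line (endogenous ERα/ERβ, 3×-ERE-TATA-Luc) was plated at 10,000 cells/well and dosed after overnight culture for 24 h. […] After PBS rinse and lysis, luciferase RLU was read with D-luciferin and converted to log fold induction. One-way ANOVA was applied. There were two independent experiments, four wells per treatment.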

aERα [3] = settings: read-out: Dissociation constant (Kd) of aERα for E2; recombinant aERα; cited from earlier work
[4] = biological target: T1, human estrogen receptor alpha (hERα) (Homo sapiens, UniProt P03372); test: Cell-free competitive binding assay with baculovirus-expressed recombinant hERα; settings: for Binding classification for hERα: non-binder <50% E2 displaced, equivocal binder 50% or greater but <80%; for RBA, Human: IC50 of 17β-estradiol / IC50 of compound × 100; for Binder class, Human: hERα, displacement of [3H]E2 at highest soluble concentration; for E2 displaced from hERα: maximum displacement of radiolabeled E2
T1 sequence (P03372 1-595): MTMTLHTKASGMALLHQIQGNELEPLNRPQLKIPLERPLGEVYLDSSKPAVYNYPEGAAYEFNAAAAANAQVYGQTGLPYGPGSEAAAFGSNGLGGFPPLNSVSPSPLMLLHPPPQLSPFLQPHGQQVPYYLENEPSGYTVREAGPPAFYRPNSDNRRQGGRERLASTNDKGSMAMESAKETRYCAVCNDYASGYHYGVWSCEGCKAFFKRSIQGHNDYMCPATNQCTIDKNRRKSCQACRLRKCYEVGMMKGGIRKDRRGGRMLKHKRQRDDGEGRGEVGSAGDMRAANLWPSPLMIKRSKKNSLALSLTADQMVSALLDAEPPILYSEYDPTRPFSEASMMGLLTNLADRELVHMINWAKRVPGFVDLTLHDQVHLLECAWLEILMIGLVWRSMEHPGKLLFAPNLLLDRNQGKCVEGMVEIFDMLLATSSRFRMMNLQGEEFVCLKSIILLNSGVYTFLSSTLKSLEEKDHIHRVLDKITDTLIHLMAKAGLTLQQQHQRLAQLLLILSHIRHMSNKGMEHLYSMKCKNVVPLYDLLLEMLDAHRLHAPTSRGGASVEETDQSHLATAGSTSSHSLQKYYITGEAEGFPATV

[5] = test system: alligator estrogen receptor (aER) derived from adult female alligator oviductal tissue; settings: cited from earlier work
human MCF-7 cells = settings: proliferation of human MCF-7 cells; cited from earlier work
[6] = test system: human estrogen receptor (hER); settings: cited from earlier work
alligator embryos = settings: cited from earlier work
hERα = hERα (Homo sapiens, UniProt P03372); test: CV1 transactivation assay with exogenous hERα; type: cell-based
CV1 cells = test: Cell distress observed in the CV1 transactivation assay; type: cell-based, monkey; settings: 30 μM
T47D-KBluc cells = test: Cytotoxicity observed in the T47D-KBluc assay; type: cell-based, human; settings: 30 μM

SMILES: OC(c1ccc(Cl)cc1)(c1ccccc1Cl)C(Cl)(Cl)Cl (racemic) [racemic (±) o,p′-dicofol, o,p′-dicofol]
- EC50 (hER): 4200 nM

SMILES: OC(c1ccc(Cl)cc1)(c1ccccc1Cl)C(Cl)(Cl)Cl (single isomer, unassigned; (-)) [(−) o,p′-dicofol, o,p′-dicofol]
- EC50 (hER): 510 nM

SMILES: C[C@]12CC[C@@H]3c4ccc(O)cc4CC[C@H]3[C@@H]1CC[C@@H]2O [17β-Estradiol, reference compound]
- RBA, Alligator [1]: 100
- Transcription of estrogen responsive gene with aERα (aERα [2]; CV1 cells): induced transcription
- Transcriptional activation of estrogen-dependent reporter (endogenous hERα and hERβ; T47D-KBluc cells): dose dependent transactivation
- Kd (aERα [3]): 0.44 ± 0.039 nM

SMILES: CCNc1nc(Cl)nc(NC(C)C)n1 [Atrazine]
- Binding to hERα ([4]; at concentrations up to 100 μM): not able to bind
- Binding classification for hERα [4]: not able to bind; also recorded: non-binders
- Binding to aERα ([1]; at concentrations up to 100 μM): not able to bind
- Binding classification for aERα [1]: not able to bind; also recorded: non-binders
- Binding to oviduct-derived aER [5]: able to bind
- Activity in the E-screen assay (human MCF-7 cells): inactive
- Binding to hER [6]: do not bind
- Sex reversal (alligator embryos; 33°C, stage 21, single topical egg exposure to 0.14, 1.40, or 14.0 ppm): no sex reversal at any concentration
- Gonadal aromatase activity (alligator embryos; in ovo exposure): did alter gonadal aromatase activity
- Plasma E2 concentrations (alligator embryos; in ovo exposure): not plasma E2 concentrations

SMILES: CC(C)(c1ccc(O)cc1)c1ccc(O)cc1 [Bisphenol A, reference compound]
- RBA, Human [4]: 0.05
- IC50 [1]: 1070 nM
- RBA, Alligator [1]: 0.07

SMILES: CCNc1nc(Cl)nc(NC(C)(C)C#N)n1 [Cyanazine, cyanazine]
- Binder class, Alligator [1]: NB (Non-binder: displaced less than 50% 17b-estradiol at the highest soluble concentration.)
- Activity in the E-screen assay (human MCF-7 cells): inactive

SMILES: C[C@]12CC[C@@H]3c4ccc(O)cc4C[C@@H](CCCCCCCCC[S+]([O-])CCCC(F)(F)C(F)(F)F)[C@H]3[C@@H]1CC[C@@H]2O (stereo partly drawn) [ICI, ICI 182,780, reference compound]
- Effect of ICI on E2-elicited transcriptional activation (aERα [2]; 1 μM ICI + 10 nM E2, data not shown): ablated
- Effect of ICI on E2-elicited transactivation (endogenous hERα and hERβ; 1 μM ICI + 30 pM E2, data not shown): reversed

SMILES: CCc1cccc(CC)c1N(COC)C(=O)CCl [alachlor]
- Binding to oviduct-derived aER [5]: able to bind
- Activity in the E-screen assay (human MCF-7 cells): inactive
- Binding to hER [6]: do not bind

SMILES: ClC1=C(Cl)C2(Cl)C3C(Cl)C(Cl)CC3C1(Cl)C2(Cl)Cl (stereo not drawn) [chlordane]
- Binding to oviduct-derived aER [5]: able to bind
- Activity in the E-screen assay (human MCF-7 cells): inactive

SMILES: ClC1=C(Cl)[C@]2(Cl)[C@H]3[C@H]([C@H](Cl)C(Cl)[C@@H]3Cl)[C@@]1(Cl)C2(Cl)Cl (stereo partly drawn) [cis-Nonachlor]
- RBA, Human [4]: 0.003
- Binder class, Human [4]: EB (Equivocal binder: displaced greater than 50%, but less than 80% at the highest soluble concentration.)
- RBA, Alligator [1]: 0.006
- Binder class, Alligator [1]: EB (Equivocal binder: displaced greater than 50%, but less than 80% at the highest soluble concentration.)

SMILES: ClC1=C(Cl)C2(Cl)C3C(Cl)C=CC3C1(Cl)C2(Cl)Cl (stereo not drawn) [heptachlor]
- Binding to oviduct-derived aER [5]: able to bind
- Activity in the E-screen assay (human MCF-7 cells): inactive

SMILES: Cl[C@H]1[C@H](Cl)[C@@H](Cl)[C@@H](Cl)[C@H](Cl)[C@H]1Cl [lindane]
- Activity in the E-screen assay (human MCF-7 cells): inactive

SMILES: ClC(Cl)=C(c1ccc(Cl)cc1)c1ccccc1Cl [o,p′-DDE, 1-Chloro-2-[2,2-dichloro-1-(4-chlorophenyl)ethenyl]benzene]
- IC50 [4]: 219000 nM
- RBA, Human [4]: 0.003
- Binder class, Human [4]: EB (Equivocal binder: displaced greater than 50%, but less than 80% at the highest soluble concentration.)
- Binding classification for hERα [4]: equivocal binders
- IC50 [1]: 85100 nM
- Binder class, Alligator [1]: EB (Equivocal binder: displaced greater than 50%, but less than 80% at the highest soluble concentration.)
- Binding classification for aERα [1]: equivocal binders

SMILES: Clc1ccc(C(c2ccccc2Cl)C(Cl)(Cl)Cl)cc1 (stereo not drawn) [o,p′-DDT, 1-Chloro-2-[2,2,2-trichloro-1-(4-chlorophenyl)ethyl]benzene]
- IC50 [1]: 977 nM
- RBA, Alligator [1]: 0.08

SMILES: Clc1ccc(C(c2ccc(Cl)cc2)C(Cl)Cl)cc1 [p,p′-DDD, 1-Chloro-4-[2,2-dichloro-1-(4-chlorophenyl)ethyl]benzene]
- Binder class, Human [4]: NB (Non-binder: displaced less than 50% 17b-estradiol at the highest soluble concentration.)
- Binding classification for hERα [4]: non-binders
- Binder class, Alligator [1]: NB (Non-binder: displaced less than 50% 17b-estradiol at the highest soluble concentration.)
- Binding classification for aERα [1]: non-binders

SMILES: ClC(Cl)=C(c1ccc(Cl)cc1)c1ccc(Cl)cc1 [p,p′-DDE, 1-Chloro-4-[2,2-dichloro-1-(4-chlorophenyl)ethenyl]benzene]
- Binder class, Human [4]: NB (Non-binder: displaced less than 50% 17b-estradiol at the highest soluble concentration.)
- E2 displaced from hERα [4]: ~0%
- Binding classification for hERα [4]: non-binders
- Binder class, Alligator [1]: NB (Non-binder: displaced less than 50% 17b-estradiol at the highest soluble concentration.)
- E2 displaced from aERα [1]: ~28%
- Binding classification for aERα [1]: non-binders
- Sex ratio (alligator embryos; 100 ppb in ovo, 32°C (mixed sex ratio)): slight female sex bias
- Male to female sex reversal (alligator embryos; 100 ppb in ovo, 33.5°C): no male to female sex reversal

SMILES: OC(c1ccc(Cl)cc1)(c1ccc(Cl)cc1)C(Cl)(Cl)Cl [p,p′-Dicofol, p,p′-dicofol]
- RBA, Human [4]: 0.001
- Binder class, Human [4]: EB (Equivocal binder: displaced greater than 50%, but less than 80% at the highest soluble concentration.)
- E2 displaced from hERα [4]: 58%
- Binding classification for hERα [4]: equivocal binder
- RBA, Alligator [1]: 0.02
- E2 displaced from aERα [1]: 83%
- IC50 ([1]; read-out: IC50 for aERα): 4000 nM
- Concentration eliciting maximal transactivation (hERα; CV1 assay, hERα): 10 µM
- Transcription of estrogen responsive gene with hERα (hERα; CV1 cells): induced transcription
- Concentration eliciting maximal transactivation (aERα [2]; CV1 assay, aERα): 10 µM
- Transcription of estrogen responsive gene with aERα (aERα [2]; CV1 cells): induced transcription
- EC50 (aERα [2]; read-out: EC50, transcriptional activation through aERα, CV1 cells, 3x-ERE-TATA-Luc): 2800 nM
- Concentration eliciting maximal transactivation (endogenous hERα and hERβ; T47D-KBluc assay): 10 µM
- Transcriptional activation of estrogen-dependent reporter (endogenous hERα and hERβ; T47D-KBluc cells): dose-dependent increase
- EC50 (endogenous hERα and hERβ; read-out: EC50, transcriptional activation through hER, T47D-KBluc cells): 1500 nM
- Cell distress (increase in detached cells) (CV1 cells): cell distress
- Cytotoxicity (cell detachment, cytopathology) (T47D-KBluc cells): toxic to the cells
- EC50 (hER): 1600 nM

SMILES: ClC1=C(Cl)[C@]2(Cl)[C@H]3[C@H]([C@H](Cl)C(Cl)[C@@H]3Cl)[C@@]1(Cl)C2(Cl)Cl (stereo partly drawn) [trans-Nonachlor]
- Binder class, Human [4]: NB (Non-binder: displaced less than 50% 17b-estradiol at the highest soluble concentration.)
- E2 displaced from hERα [4]: 48%
- Binding classification for hERα [4]: non-binder
- RBA, Alligator [1]: 0.005
- Binder class, Alligator [1]: EB (Equivocal binder: displaced greater than 50%, but less than 80% at the highest soluble concentration.)
- E2 displaced from aERα [1]: 68%
- Binding classification for aERα [1]: equivocal binder
